Data published in ChEMBL document CHEMBL2331538, “Identification of inhibitors against interaction between pro-inflammatory sPLA2-IIA protein and integrin αvβ3” (Bioorg Med Chem Lett, 2013).
Activity calls are given as the source filed them. The calls are words filed in the database; no cut-off is given here.

Assays:
[1] = target: T1, Phospholipase A2, membrane associated (Homo sapiens, UniProt P14555); assay: Inhibition of sPLA2-IIA (unknown origin)-integrin alphaVbeta3 interaction in human K562 cells pretreated for 30 mins to immobilized sPLA2 before adding cells by phosphatase assay; type: cell-based
T1 sequence (P14555 whole entry): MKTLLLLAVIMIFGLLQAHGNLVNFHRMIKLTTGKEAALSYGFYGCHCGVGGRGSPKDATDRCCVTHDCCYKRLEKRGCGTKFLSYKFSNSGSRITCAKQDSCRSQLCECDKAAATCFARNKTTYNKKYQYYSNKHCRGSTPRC
In short: (§1)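 Wells coated with sPLA2-IIA and blocked with BSA were preincubated with compound (10 to 500 μM) for 30 min. Integrin αvβ3-transfected K562 erythroleukemia cells were then added for 1 h at 37 °C, and bound cells were quantified by phosphatase assay. IC50 and maximum inhibition were derived from dose-response experiments.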

[2] = target: T2, Phospholipase A2, membrane associated (Homo sapiens) (UniProt P14555); assay: Inhibition of sPLA2-IIA (unknown origin)-integrin alphaVbeta3 interaction in human K562 cells pretreated for 30 mins to immobilized sPLA2 before adding cells by phosphatase assay relative to BSA; type: cell-based; in short: as §1
T2 sequence (whole entry): T1 sequence (P14555 whole entry)

[3] = target: T2, Phospholipase A2, membrane associated (Homo sapiens); assay: Inhibition of sPLA2-IIA (unknown origin)-integrin alphaVbeta3 interaction in human K562 cells pretreated at 200 uM for 30 mins to immobilized sPLA2 before adding cells by phosphatase assay; type: cell-based
In short: (§2)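 Specificity adhesion assay using αvβ3-transfected K562 cells. Wells were coated with either ADAM15 or sPLA2-IIA and blocked with BSA. Compound was used at 200 μM. Adherent cells were quantified by phosphatase assay. Means ± S.E., n=3.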

[4] = target: T3, Disintegrin and metalloproteinase domain-containing protein 15 (Homo sapiens) (UniProt Q13444); assay: Inhibition of ADAM15 (unknown origin)-integrin alphaVbeta3 interaction in human K562 cells pretreated at 200 uM for 30 mins to immobilized sPLA2 before adding cells by phosphatase assay; type: cell-based; in short: as §2
T3 sequence (whole entry): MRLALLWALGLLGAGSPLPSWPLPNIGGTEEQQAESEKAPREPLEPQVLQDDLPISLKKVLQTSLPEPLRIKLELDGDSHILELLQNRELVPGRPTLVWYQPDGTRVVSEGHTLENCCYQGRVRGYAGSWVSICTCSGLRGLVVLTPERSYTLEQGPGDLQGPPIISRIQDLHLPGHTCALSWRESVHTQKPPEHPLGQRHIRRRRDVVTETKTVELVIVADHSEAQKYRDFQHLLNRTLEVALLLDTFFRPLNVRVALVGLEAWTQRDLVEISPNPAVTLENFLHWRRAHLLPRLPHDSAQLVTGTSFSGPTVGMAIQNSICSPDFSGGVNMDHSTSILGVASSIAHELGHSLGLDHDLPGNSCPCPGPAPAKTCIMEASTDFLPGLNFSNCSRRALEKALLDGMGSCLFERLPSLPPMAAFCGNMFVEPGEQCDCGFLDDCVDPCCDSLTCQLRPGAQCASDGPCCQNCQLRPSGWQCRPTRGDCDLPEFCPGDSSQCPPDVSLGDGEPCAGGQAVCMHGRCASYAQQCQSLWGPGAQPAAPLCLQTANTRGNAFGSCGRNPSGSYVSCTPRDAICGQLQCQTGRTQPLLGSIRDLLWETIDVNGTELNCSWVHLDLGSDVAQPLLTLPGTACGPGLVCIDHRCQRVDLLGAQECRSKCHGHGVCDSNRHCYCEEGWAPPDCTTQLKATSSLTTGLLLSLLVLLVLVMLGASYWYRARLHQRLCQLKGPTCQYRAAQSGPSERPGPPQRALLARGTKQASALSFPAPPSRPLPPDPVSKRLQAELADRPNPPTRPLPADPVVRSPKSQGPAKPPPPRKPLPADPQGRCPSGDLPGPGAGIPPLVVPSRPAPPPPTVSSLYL

U-937 [5] = assay: Inhibition of sPLA2-IIA (unknown origin)-induced migration of human U937 cells after 20 hrs by chemotaxis assay
[6] = target: T2, Phospholipase A2, membrane associated (Homo sapiens); assay: Inhibition of sPLA2-IIA (unknown origin)-induced migration of human U937 cells after 20 hrs by chemotaxis assay; type: cell-based; settings: U-937
In short: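 Modified Boyden chamber (Transwell) chemotaxis assay. The lower chamber held sPLA2-IIA (40 ng/ml) with compound (4 to 16 μM), and U937 monocytic cells were placed in the upper chamber for 20 h at 37 °C. Migrated cells were counted. Means ± SE, n=4.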

U-937 [7] = assay: Inhibition of sPLA2-IIA R47E/R100E mutant (unknown origin)-induced migration of human U937 cells after 20 hrs by chemotaxis assay; type: cell-based

Imax [2]	SMILES	further results
< 30%	C[C@H](NC(=O)[C@H](CCCCN)NC(=O)[C@H](Cc1ccc(O)cc1)NC(=O)[C@H](Cc1cnc[nH]1)NC(=O)c1cnccn1)C(=O)N[C@H](CC(N)=O)C(=O)N[C@H](C(=O)O)[C@@H](C)O	
71%	C[C@H](NC(=O)[C@@H](CCCNC(=N)N)NC(=O)[C@@H](CC(N)=O)NC(=O)[C@@H](CCCNC(=N)N)NC(=O)[C@@H](Cc1ccccc1)NC(=O)c1ccc2nn3c(c2c1)OCc1cc(Cl)ccc1-3)C(=O)N[C@@H](Cc1ccc(O)cc1)C(=O)O	IC50 [1]: 85 µM
< 30%	CC(C)[C@H](NC(=O)[C@@H]1CCCN1C(=O)[C@@H](CC(N)=O)NC(=O)[C@@H](CCCNC(=N)N)NC(=O)[C@H](CCCCN)NC(=O)[C@H](Cc1c[nH]c2ccccc12)NC(=O)c1csc(-c2ccccn2)n1)C(=O)O	
93%	Cc1nc(NC(=O)c2ccccc2)sc1-c1cc(C(=O)NCC(=O)N[C@H](CCCNC(=N)N)C(=O)NCC(=O)N[C@H](CC(=O)O)C(=O)N[C@H](CC(=O)O)C(=O)N[C@H](CC(=O)O)C(=O)O)[nH]n1	inhibition [3]: Active; inhibition [4]: inactive; inhibition (U-937 [5]): inactive
inactive	Cc1nc(NC(=O)c2ccccc2)sc1-c1cc(C(=O)NCC(=O)N[C@H](CCCNC(=N)N)C(=O)NCC(=O)N[C@H](CC(=O)O)C(=O)N[C@H](CC(=O)O)C(=O)O)[nH]n1	
85%	CC[C@H](C)[C@H](NC(=O)[C@@H](CC(=O)O)NC(=O)[C@H](Cc1c[nH]c2ccccc12)NC(=O)[C@H](C)NC(=O)c1cc(-c2sc(NC(=O)c3ccccc3)nc2C)n[nH]1)C(=O)O	inhibition [3]: Active; inhibition [6]: Dose-dependent effect; inhibition [4]: inactive; IC50 [1]: 20 µM; inhibition (U-937 [7]): inactive
< 30%	CC(C)[C@H](NC(=O)CC1NC(=O)NC1=O)C(=O)N[C@H](CC(N)=O)C(=O)N[C@@H](Cc1c[nH]c2ccccc12)C(=O)N1CCC[C@H]1C(=O)N[C@@H](CCC(N)=O)C(=O)N[C@@H](CCC(N)=O)C(=O)O (stereo partly specified)	
inactive	CC[C@H](C)[C@H](NC(=O)[C@@H](CC(=O)O)NC(=O)[C@H](Cc1c[nH]c2ccccc12)NC(=O)[C@H](C)N)C(=O)O	
< 30%	N=C(N)NCCC[C@@H](NC(=O)c1csc(-c2ccccn2)n1)C(=O)N[C@@H](Cc1c[nH]c2ccccc12)C(=O)N[C@@H](CCC(=O)O)C(=O)N[C@H](Cc1ccccc1)C(=O)O	

Second part, the molecule before the results:

SMILES	Imax [2]	further results
Cc1nc(NC(=O)c2ccccc2)sc1-c1cc(C(=O)NCC(=O)N[C@H](CCCN=C(N)N)C(=O)O)[nH]n1		IC50 [1]: 262 µM
Cc1nc(NC(=O)c2ccccc2)sc1-c1cc(C(=O)N[C@@H](C)C(=O)N[C@@H](Cc2c[nH]c3ccccc23)C(=O)N[C@H](CC(=O)O)C(=O)O)[nH]n1	inactive	
Cc1nc(NC(=O)c2ccccc2)sc1-c1cc(C(=O)NCC(=O)N[C@H](CCCNC(=N)N)C(=O)O)[nH]n1	77%	
N=C(N)NCCC[C@@H](NC(=O)CN)C(=O)NCC(=O)N[C@H](CC(=O)O)C(=O)N[C@H](CC(=O)O)C(=O)N[C@H](CC(=O)O)C(=O)O	inactive	
Cc1nc(NC(=O)c2ccccc2)sc1-c1cc(C(=O)NCC(=O)N[C@H](CCCN=C(N)N)C(=O)NCC(=O)N[C@H](CC(=O)O)C(=O)N[C@H](CC(=O)O)C(=O)N[C@H](CC(=O)O)C(=O)O)[nH]n1		IC50 [1]: 71 µM
Cc1nc(NC(=O)c2ccccc2)sc1-c1cc(C(=O)NCC(=O)O)[nH]n1	98%	
Cc1nc(NC(=O)c2ccccc2)sc1-c1cc(C(=O)NCC(=O)N[C@H](CCCNC(=N)N)C(=O)NCC(=O)O)[nH]n1	81%	
Cc1nc(NC(=O)c2ccccc2)sc1-c1cc(C(=O)N[C@@H](C)C(=O)O)[nH]n1	inactive	
Cc1nc(NC(=O)c2ccccc2)sc1-c1cc(C(=O)O)[nH]n1	inactive	
Cc1nc(NC(=O)c2ccccc2)sc1-c1cc(C(=O)N[C@@H](C)C(=O)N[C@@H](Cc2c[nH]c3ccccc23)C(=O)O)[nH]n1	inactive	
Cc1nc(NC(=O)c2ccccc2)sc1-c1cc(C(=O)NCC(=O)N[C@H](CCCN=C(N)N)C(=O)NCC(=O)N[C@H](CC(=O)O)C(=O)O)[nH]n1		IC50 [1]: 155 µM
Cc1nc(NC(=O)c2ccccc2)sc1-c1cc(C(=O)NCC(=O)N[C@H](CCCNC(=N)N)C(=O)NCC(=O)N[C@H](CC(=O)O)C(=O)O)[nH]n1	87%	
Cc1nc(NC(=O)c2ccccc2)sc1-c1cc(C(=O)NCC(=O)N[C@H](CCCN=C(N)N)C(=O)NCC(=O)O)[nH]n1		IC50 [1]: 217 µM
